# pIC50: −log10 of the molar value.
# Experiments:
# Human betaherpesvirus 5 [1] = assay: Compound was tested for antiviral activity against HCMV in viral cytopathic effect (CPE) assay; type: functional, organism-based
# Method in brief: (§1)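 HCMV viral cytopathic effect scored microscopically as visible virus effects on cells; IC50 derived by linear regression of percent inhibition vs log drug concentration.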
# HFF [2] = assay: Compound was tested for antiviral activity against AD169 strain of HCMV in a plaque reduction assay using HFF cells; type: functional, cell-based; details: Homo sapiens
# Human betaherpesvirus 5 [3] = assay: Compound was tested for antiviral activity against HCMV in DNA hybridization assay; type: functional, organism-based
# Method in brief: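 HCMV replication measured by DNA hybridization; IC50 from linear regression of percent inhibition against log drug concentration.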
# HFF [4] = assay: Compound was tested for visual cytotoxicity on HFF cells unaffected by HCMV at the time of plaque enumeration; type: functional, cell-based; details: Homo sapiens
# Method in brief: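 Stationary HFF cells not affected by virus in plaque assay plates inspected microscopically for cytotoxicity at time of plaque enumeration; IC50 by regression of percent inhibition vs log concentration.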
# Human alphaherpesvirus 1 = assay: Compound was tested for antiviral activity against HSV-1 assayed by ELISA in quadruplicate wells; type: functional, organism-based
# Method in brief: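 HSV-1 replication measured by ELISA in quadruplicate wells; IC50 from linear regression of percent inhibition against log drug concentration.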
# [5] = (§2) Compound was tested for inhibition of KB cell growth in quadruplicate assay; type: functional, cell-based; details: Homo sapiens
# Method in brief: (§3)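 KB cell proliferation over two control population doublings; crystal violet staining with spectrophotometric quantification of eluted dye; quadruplicate assays; IC50 by linear regression of percent inhibition vs log concentration.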
# [6] = Compound was tested for antiviral activity against Towne strain of HCMV in a yield reduction assay using HFF cells; type: functional; details: Homo sapiens
# Method in brief: (§4)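 HCMV Towne yield reduction in HFF cells, MOI 0.5; progeny titred by end-point dilution and plaque enumeration; IC50 from linear regression of percent inhibition against log drug concentration.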
# HFF [7] = assay: Compound was tested for antiviral activity against Towne strain of HCMV in a plaque reduction assay using HFF cells; type: functional, cell-based; details: Homo sapiens
# HFF [8] = assay: Compound was tested for antiviral activity against 2916 strain of HCMV in plaque reduction assay using HFF cells; type: functional, cell-based; details: Homo sapiens
# HFF [9] = assay: Compound was tested for antiviral activity against wild-type Towne virus of HCMV in yield reduction assay using HFF cells; type: functional, cell-based; details: Homo sapiens; method in brief: as §4
# HFF [10] = assay: Compound was tested for antiviral activity against wild-type Towne virus of HCMV in plaque reduction assay using HFF cells; type: functional, cell-based; details: Homo sapiens
# HFF [11] = assay: Compound was tested for antiviral activity against C-4 Towne virus of HCMV in plaque reduction assay using HFF cells; type: functional, cell-based; details: Homo sapiens
# KB = assay: as §2; type: functional, cell-based; details: Homo sapiens; method in brief: as §3
# HFF [12] = assay: Compound was tested for antiviral activity against C-4 Towne virus of HCMV in yield reduction assay using HFF cells; type: functional, cell-based; details: Homo sapiens
# HFF [13] = assay: Compound was tested for antiviral activity against wild-type AD169 virus of HCMV in plaque reduction assay using HFF cells; type: functional, cell-based; details: Homo sapiens
# [14] = Compound was tested for inhibition of MOLT 4 cells.; type: functional, cell-based, Homo sapiens
# Method in brief: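 Cytotoxicity in MOLT 4 cells (human T-cell lymphocytic leukemia line). IC50 from linear regression of percent inhibition against log drug concentration; >100 µM means IC50 was not reached at the highest concentration tested.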
# Human betaherpesvirus 5 [15] = assay: Compound was tested for antiviral activity against HCMV in viral cytopathic effect(CPE) assay; type: functional, organism-based; method in brief: as §1
# HFF [16] = assay: (§5) Compound was tested for antiviral activity against wild-type Towne strain of HCMV in yield reduction assay using HFF cells; type: functional; details: Homo sapiens; method in brief: as §4
# HFF [17] = assay: (§6) Compound was tested for antiviral activity against C-4 Towne strain of HCMV in yield reduction assay using HFF cells; type: functional; details: Homo sapiens
# HFF [18] = assay: Compound was tested for antiviral activity against 2916 type AD169 virus of HCMV in plaque reduction assay using HFF cells; type: functional, cell-based; details: Homo sapiens
# HFF [19] = assay: (§7) Compound was tested for antiviral activity against 2916 AD169 strain of HCMV in yield reduction assay using HFF cells; type: functional, cell-based; details: Homo sapiens
# HFF [20] = assay: (§8) Compound was tested for antiviral activity against wild-type AD169 strain of HCMV in yield reduction assay using HFF cells; type: functional, cell-based; details: Homo sapiens
# HFF [21] = assay: Compound was tested for antiviral activity against AD169 strain of HCMV in a plaque assay using HFF cells; type: functional, cell-based; details: Homo sapiens
# HFF [22] = assay: as §7; type: functional; details: Homo sapiens
# HFF [23] = assay: as §6; type: functional, cell-based; details: Homo sapiens
# HFF [24] = assay: as §5; type: functional, cell-based; details: Homo sapiens; method in brief: as §4
# HFF [25] = assay: as §8; type: functional; details: Homo sapiens
Compound,pIC50 (Human betaherpesvirus 5 [1]),pIC50 (Human betaherpesvirus 5 [3]),pIC50 (HFF [4]),pIC50 (Human alphaherpesvirus 1),pIC50 [5],IC90 [6],pIC50 (HFF [7]),pIC50 (KB),pIC50 [14],other results
CC(=O)OC1[C@@H](OC(C)=O)CO[C@H]1n1c(Br)nc2cc(Cl)c(Cl)cc21 (stereo partly drawn),7.30,6.68,4.23,< 4.00,4.22,50 nM,6.66,,,pIC50 (HFF [2]): 7.30
CC(=O)OC1[C@@H](OC(C)=O)CO[C@H]1n1c(Cl)nc2cc(Cl)c(Cl)cc21 (stereo partly drawn),7.00,6.48,4.39,< 4.00,4.35,100 nM,6.60,,,
OC[C@H]1O[C@@H](n2c(Br)nc3cc(Cl)c(Cl)cc32)[C@H](O)[C@@H]1O,6.52,6.28,3.93,3.89,,200 nM,6.15,< 4.00,,pIC50 (HFF [8]): 6.39; pIC50 (HFF [9]): 6.52; pIC50 (HFF [10]): 5.77; pIC50 (HFF [11]): 4.51; IC90 (HFF [12]): 8000 nM; pIC50 (HFF [13]): 6.47
OC[C@H]1O[C@@H](n2c(Cl)nc3cc(Cl)c(Cl)cc32)[C@H](O)[C@@H]1O,,,,,3.68,1300 nM,5.55,,,
O[C@@H]1COC(n2c(Cl)nc3cc(Cl)c(Cl)cc32)[C@@H]1O (stereo partly drawn),7.00,7.00,4.49,< 4.00,4.22,120 nM,6.62,,,
CC(C)Nc1nc2cc(Cl)c(Cl)cc2n1C1OC[C@H](O)[C@@H]1O (stereo partly drawn),5.64,6.10,,,,,,,4.82,
CC(C)Nc1nc2c(Br)c(Cl)c(Cl)cc2n1C1OC[C@@H](O)[C@H]1O (stereo partly drawn),6.00,6.80,,,,,,,4.89,
O[C@@H]1COC(n2c(Cc3ccccc3S)nc3cc(Cl)c(Cl)cc32)[C@@H]1O (stereo partly drawn),< 5.00,< 5.00,4.49,4.19,,,4.49,4.22,,
CC(C)Nc1nc2cc(Cl)c(Cl)cc2n1C1OC[C@@H](O)[C@H]1O (stereo partly drawn),,6.38,< 4.00,< 4.00,,5000 nM,5.10,< 4.00,4.08,pIC50 (Human betaherpesvirus 5 [15]): 6.10; IC90 (HFF [16]): 6900 nM; pIC50 (HFF [2]): 5.74; IC90 (HFF [17]): 8500 nM
O[C@@H]1COC(n2c(NC3CC3)nc3cc(Cl)c(Cl)cc32)[C@@H]1O (stereo partly drawn),6.22,6.59,< 4.00,< 4.00,< 4.00,6800 nM,4.72,,3.88,IC90 (HFF [16]): 10000 nM; IC90 (HFF [17]): 5000 nM
O[C@@H]1C(n2c(NC3CC3)nc3cc(Cl)c(Cl)cc32)OC[C@@H]1O (stereo partly drawn),5.64,5.70,,,,,,,4.37,
O[C@@H]1COC(n2c(Br)nc3cc(Cl)c(Cl)cc32)[C@@H]1O (stereo partly drawn),7.30,6.64,4.49,4.30,,60 nM,6.62,4.30,4.33,pIC50 (HFF [2]): 7.40; pIC50 (HFF [10]): 6.64; pIC50 (HFF [18]): 7.52; pIC50 (HFF [11]): 4.92; pIC50 (HFF [13]): 7.52
CC(C)Nc1nc2c(Cl)c(Cl)c(Cl)cc2n1C1OC[C@H](O)[C@@H]1O (stereo partly drawn),6.10,6.82,,,,,,,,
CC(C)Nc1nc2cc(Cl)c(Cl)cc2n1C1O[C@@H](CO)[C@H](O)[C@@H]1O (stereo partly drawn),,7.00,< 4.00,< 4.00,4.19,600 nM,,,,pIC50 (HFF [19]): < 4.00; IC90 (HFF [16]): 590 nM; IC90 (HFF [17]): 700 nM; pIC50 (HFF [20]): 6.48; pIC50 (HFF [21]): 6.35
Nc1nc2c(ncn2COC(CO)CO)c(=O)[nH]1 [GANCICLOVIR],,6.06,< 4.00,,,1600 nM,,< 4.00,,IC90 (HFF [22]): 3600 nM; pIC50 (Human betaherpesvirus 5 [15]): 5.70; IC90 (HFF [23]): 4100 nM; pIC50 (HFF [24]): 5.35; IC90 (HFF [25]): 3300 nM

# Reference: ChEMBL document CHEMBL1133754, “Synthesis and antiviral evaluation of halogenated beta-D- and -L-erythrofuranosylbenzimidazoles” (J Med Chem, 2000)
